The record followed here is ChEMBL document CHEMBL3085677, “Novel coumarin-3-carboxamides bearing N-benzylpiperidine moiety as potent acetylcholinesterase inhibitors” (Eur J Med Chem, 2013).

Structures are written as SMILES. Calls of active or inactive are those of the source. No cut-off for these calls is given here.

Data set [1] in a line: Cytotoxicity against rat PC12 cells at 1 to 100 uM after 24 hrs by MTT assay. The settings on record: pc-12, 24 h. It counts as cell-based.
The next data set deals with PC-12. Put plainly: Protection against H2O2-induced cell death in rat PC12 cells pretreated at 1 to 100 uM for 3 hrs before H2O2 challenge using DAPI staining method. Format: functional, cell-based. In a few lines: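 Rat PC12 cells grown in RPMI 1640 with 10% FCS and penicillin/streptomycin, plated at 10^4 cells/well. Held 2 days serum-free, then given NGF 50 ng/ml for 5 days until neurites formed. Pretreated 3 h at three compound levels before H2O2 challenge. Apoptosis judged by DAPI added to live cells for 20 min. Viability read by MTT after 24 h.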

Data set [2] in a line: Selectivity index, ratio of IC50 for equine serum BChE to IC50 for electric eel AChE. In a few lines:
(§1)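 Ellman-type assay at 25 °C with eel AChE (Type V-S) or equine serum BuChE, added as a 2.5 unit/mL enzyme solution. Medium was 0.1 M phosphate buffer pH 8.0 with DTNB added from a 0.01 M solution. Inhibitor was preincubated 15 min before acetylthiocholine or butyrylthiocholine iodide. ΔA412 was read over 6 min, corrected against a non-enzymatic blank. Five concentrations in triplicate gave 20–80% inhibition. IC50 came graphically from log-concentration curves, mean of three experiments; SI = IC50 BuChE/IC50 AChE.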

The next data set deals with Cholinesterase (Equus caballus, UniProt P81908). Put plainly: Inhibition of equine serum BChE using butyrylthiocholine iodide as substrate preincubated for 15 mins prior to substrate addition by Ellman's method. In a few lines: as §1
Sequence of Cholinesterase (P81908 whole entry): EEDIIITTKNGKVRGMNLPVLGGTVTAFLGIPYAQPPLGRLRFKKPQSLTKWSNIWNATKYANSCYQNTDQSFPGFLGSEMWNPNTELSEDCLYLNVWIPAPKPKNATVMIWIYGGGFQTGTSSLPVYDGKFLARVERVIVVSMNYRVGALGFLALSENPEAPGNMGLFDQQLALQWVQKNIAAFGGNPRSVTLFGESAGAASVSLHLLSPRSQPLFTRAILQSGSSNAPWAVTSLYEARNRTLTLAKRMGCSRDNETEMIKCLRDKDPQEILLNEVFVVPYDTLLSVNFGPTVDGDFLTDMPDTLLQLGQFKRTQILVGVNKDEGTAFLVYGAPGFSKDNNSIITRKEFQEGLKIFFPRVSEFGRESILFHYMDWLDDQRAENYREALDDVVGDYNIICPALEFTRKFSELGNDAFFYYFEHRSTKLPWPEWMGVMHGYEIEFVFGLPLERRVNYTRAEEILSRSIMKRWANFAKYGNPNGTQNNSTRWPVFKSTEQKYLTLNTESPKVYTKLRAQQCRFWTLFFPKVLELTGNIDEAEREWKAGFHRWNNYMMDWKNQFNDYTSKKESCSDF
The target of the next data set is Acetylcholinesterase (Electrophorus electricus, UniProt O42275). Put plainly: Inhibition of electric eel AChE using acetylcholine as substrate preincubated for 15 mins prior to substrate addition by Ellman's method.
Sequence of Acetylcholinesterase (O42275 whole entry): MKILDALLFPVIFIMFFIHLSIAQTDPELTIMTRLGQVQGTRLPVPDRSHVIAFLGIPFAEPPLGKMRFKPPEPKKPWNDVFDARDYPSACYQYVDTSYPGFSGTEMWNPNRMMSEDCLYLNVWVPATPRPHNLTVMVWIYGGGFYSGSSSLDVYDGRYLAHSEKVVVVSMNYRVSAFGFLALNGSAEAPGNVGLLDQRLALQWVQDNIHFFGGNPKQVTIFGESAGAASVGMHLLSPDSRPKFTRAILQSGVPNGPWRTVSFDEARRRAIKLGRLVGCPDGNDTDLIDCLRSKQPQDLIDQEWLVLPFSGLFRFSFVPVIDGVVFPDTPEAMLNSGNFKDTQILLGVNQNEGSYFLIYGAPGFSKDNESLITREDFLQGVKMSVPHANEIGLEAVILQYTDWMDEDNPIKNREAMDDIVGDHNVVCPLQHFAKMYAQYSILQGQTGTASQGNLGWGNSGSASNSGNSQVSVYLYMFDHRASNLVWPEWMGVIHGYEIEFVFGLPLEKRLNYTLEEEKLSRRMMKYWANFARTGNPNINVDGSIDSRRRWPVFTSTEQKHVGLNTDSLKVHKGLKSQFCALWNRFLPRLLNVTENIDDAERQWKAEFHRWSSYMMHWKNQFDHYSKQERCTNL
Data set [3] addresses Acetylcholinesterase (Electrophorus electricus) (UniProt O42275). Put plainly: Mixed-type inhibition of electric eel AChE using acetylcholine as substrate by Lineweaver-Burk plot method. Summed up:
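Kinetics used eel AChE with inhibitor fixed at 0.357, 3.57 or 11.9 nM. Initial velocities were measured across several acetylthiocholine concentrations. Reciprocal velocity (1/v) was plotted against 1/[ATCh] (double-reciprocal plot).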

The target is the same in data set [4]. Put plainly: Ratio of donepezil IC50 to compound IC50 for electric eel AChE using acetylcholine as substrate preincubated for 15 mins prior to substrate addition by Ellman's method.

Sequence of Acetylcholinesterase (Electrophorus electricus) (O42275 24-633 limits assumed): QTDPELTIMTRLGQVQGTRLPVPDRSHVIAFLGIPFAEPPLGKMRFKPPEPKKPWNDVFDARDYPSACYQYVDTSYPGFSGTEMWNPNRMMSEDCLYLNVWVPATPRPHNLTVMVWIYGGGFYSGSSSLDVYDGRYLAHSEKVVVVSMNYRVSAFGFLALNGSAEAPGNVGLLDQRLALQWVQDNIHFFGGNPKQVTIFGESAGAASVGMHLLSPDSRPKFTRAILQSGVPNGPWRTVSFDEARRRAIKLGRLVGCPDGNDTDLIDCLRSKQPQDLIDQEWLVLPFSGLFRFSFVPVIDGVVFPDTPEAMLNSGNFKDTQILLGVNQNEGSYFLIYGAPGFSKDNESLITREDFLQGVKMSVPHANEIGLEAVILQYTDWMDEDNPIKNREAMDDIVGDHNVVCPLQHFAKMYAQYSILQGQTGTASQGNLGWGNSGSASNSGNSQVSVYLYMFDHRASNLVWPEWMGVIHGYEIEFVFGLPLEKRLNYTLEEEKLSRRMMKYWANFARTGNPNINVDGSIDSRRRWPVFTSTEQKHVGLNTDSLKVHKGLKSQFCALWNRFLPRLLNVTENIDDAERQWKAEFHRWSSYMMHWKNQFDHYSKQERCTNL

Turning to `COc1ccc2cc(C(=O)NCCC3CCN(Cc4ccccc4)CC3)c(=O)oc2c1`, in data set [1], the Activity result is on record as “Non-toxic”. The result in the data set on PC-12 was Active. Also, the Ratio IC50 in data set [2] worked out at 71. Moreover, the IC50 on Cholinesterase worked out at 357 nM; on Acetylcholinesterase, 5 nM.

With `O=C(NCCC1CCN(Cc2ccccc2)CC1)c1cc2cc(O)ccc2oc1=O`, the Ratio IC50 in data set [2] was 222. The IC50 amounted to 15600 nM on Cholinesterase and 70 nM at Acetylcholinesterase.

For `O=C(NCCC1CCN(Cc2ccccc2)CC1)c1cc2cc([N+](=O)[O-])ccc2oc1=O`, the inhibition result in data set [3] is “Active”. Besides, the values for the Ratio IC50 in data set [4] and in data set [2] were 46 and 26300, respectively. For the same compound, in data set [1], the Activity result is “Non-toxic”. The outcome in the data set on PC-12 was Active. Also, the figures for the IC50 on Cholinesterase and on Acetylcholinesterase were 7900 nM and 0.3 nM, respectively.

`O=C(NC1CCN(Cc2ccccc2)CC1)c1cc2ccccc2oc1=O`: in data set [2], the Ratio IC50 came out at 14. Also, the IC50 against Cholinesterase turned out to be 17000 nM; on Acetylcholinesterase, 1200 nM.

As to `O=C(NCCC1CCN(Cc2ccccc2)CC1)c1cc2ccccc2oc1=O`, in data set [2], the Ratio IC50 turned out to be 14. Further, the figures for the IC50 against Cholinesterase and against Acetylcholinesterase were 371 nM and 26 nM, respectively.

In the case of `COc1cccc2cc(C(=O)NCCC3CCN(Cc4ccccc4)CC3)c(=O)oc12`, in data set [2], the Ratio IC50 is 9000. Further, the results for the concentration for half-maximal inhibition (IC50) at Cholinesterase and at Acetylcholinesterase were 18000 nM and 2 nM, respectively.

Turning to `O=C(NC1CCN(Cc2ccccc2)CC1)c1cc2cc(Br)ccc2oc1=O`, in data set [2], the Ratio IC50 amounted to 1400. Further, the IC50 against Cholinesterase was 42000 nM; at Acetylcholinesterase it was 30 nM.

Turning to `COc1cccc2cc(C(=O)NC3CCN(Cc4ccccc4)CC3)c(=O)oc12`, the Ratio IC50 in data set [2] turned out to be 32. For the same compound, the results for the IC50 against Cholinesterase and at Acetylcholinesterase were 20000 nM and 633 nM, respectively.

As to `O=C(NCCC1CCN(Cc2ccccc2)CC1)c1cc2ccc(O)cc2oc1=O`, the Ratio IC50 in data set [2] turned out to be 321. Moreover, the figures for the IC50 against Cholinesterase and against Acetylcholinesterase were 46000 nM and 143 nM, respectively.

Consider `O=C(NC1CCN(Cc2ccccc2)CC1)c1cc2ccc(O)cc2oc1=O`, for which the Ratio IC50 in data set [2] was 32. Moreover, the IC50 stood at 55000 nM on Cholinesterase and 1700 nM on Acetylcholinesterase.

For the compound `O=C(NC1CCN(Cc2ccccc2)CC1)c1cc2cc([N+](=O)[O-])ccc2oc1=O`, the Ratio IC50 in data set [2] came to 51. Besides, the IC50 worked out at 22000 nM against Cholinesterase and 430 nM against Acetylcholinesterase.

With `O=C(NCCC1CCN(Cc2ccccc2)CC1)c1cc2cc(Br)ccc2oc1=O`, the Activity entry in data set [1] is recorded as “Non-toxic”. Further, the result with PC-12 was Active. For the same compound, the Ratio IC50 in data set [2] is 210. For the same compound, the IC50 amounted to 420 nM on Cholinesterase and 2 nM on Acetylcholinesterase.

Consider `COc1ccc2cc(C(=O)NC3CCN(Cc4ccccc4)CC3)c(=O)oc2c1`, for which, in data set [2], the Ratio IC50 was 147. For the same compound, the IC50 was determined as 27000 nM on Cholinesterase and 183 nM on Acetylcholinesterase.
